In assay [1] the target is RAC-beta serine/threonine-protein kinase (Homo sapiens) (UniProt P31751). As to the kind of experiment: Inhibition of human recombinant AKT2 at 40 nM related to control ULK1. The gist of the method:
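Radiometric activity assays in a panel of 327 human recombinant kinases, each run in duplicate at one inhibitor concentration. Activity remaining is expressed as percent of vehicle control, and percent inhibition is calculated as 100% minus percent activity remaining.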

Assay [2] deals with T1, Homeodomain-interacting protein kinase 4 (Homo sapiens) (UniProt Q8NE63).
T1 sequence (whole entry): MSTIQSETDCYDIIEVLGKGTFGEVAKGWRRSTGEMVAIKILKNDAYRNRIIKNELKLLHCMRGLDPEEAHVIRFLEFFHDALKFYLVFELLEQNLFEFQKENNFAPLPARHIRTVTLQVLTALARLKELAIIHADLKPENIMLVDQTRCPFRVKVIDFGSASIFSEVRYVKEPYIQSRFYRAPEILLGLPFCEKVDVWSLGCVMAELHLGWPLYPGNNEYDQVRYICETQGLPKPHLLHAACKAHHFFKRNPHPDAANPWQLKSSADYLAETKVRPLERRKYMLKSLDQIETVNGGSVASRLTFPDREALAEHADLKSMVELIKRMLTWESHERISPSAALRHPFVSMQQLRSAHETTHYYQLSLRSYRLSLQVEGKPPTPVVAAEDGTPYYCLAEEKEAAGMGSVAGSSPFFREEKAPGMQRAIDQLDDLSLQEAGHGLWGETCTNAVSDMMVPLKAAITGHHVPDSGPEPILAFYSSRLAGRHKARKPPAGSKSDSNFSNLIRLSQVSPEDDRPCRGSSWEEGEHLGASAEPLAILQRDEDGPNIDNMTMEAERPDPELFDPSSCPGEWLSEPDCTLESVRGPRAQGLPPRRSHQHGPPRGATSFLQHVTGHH
The assay can be described thus: Inhibition of human recombinant HIPK4 at 40 nM related to control ULK1.

Assay [3] concerns the target T2, Mitogen-activated protein kinase kinase kinase 7 (Homo sapiens) (UniProt O43318).
T2 sequence (whole entry): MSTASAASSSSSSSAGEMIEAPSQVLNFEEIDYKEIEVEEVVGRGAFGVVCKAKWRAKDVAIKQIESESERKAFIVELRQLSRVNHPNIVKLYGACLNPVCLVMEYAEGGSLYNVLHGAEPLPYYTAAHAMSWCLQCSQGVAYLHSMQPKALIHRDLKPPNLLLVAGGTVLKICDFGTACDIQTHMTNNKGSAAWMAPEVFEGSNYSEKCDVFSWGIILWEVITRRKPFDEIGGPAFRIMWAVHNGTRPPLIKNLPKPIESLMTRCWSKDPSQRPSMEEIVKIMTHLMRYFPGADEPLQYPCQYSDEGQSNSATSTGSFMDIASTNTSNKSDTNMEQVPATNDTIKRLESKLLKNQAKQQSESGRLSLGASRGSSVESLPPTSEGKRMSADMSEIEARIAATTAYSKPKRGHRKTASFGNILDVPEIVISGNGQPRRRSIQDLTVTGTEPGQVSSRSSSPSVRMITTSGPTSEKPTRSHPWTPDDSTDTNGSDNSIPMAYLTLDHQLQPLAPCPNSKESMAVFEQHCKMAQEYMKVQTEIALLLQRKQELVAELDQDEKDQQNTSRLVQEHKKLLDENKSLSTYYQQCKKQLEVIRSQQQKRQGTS
The assay can be described thus: Inhibition of human recombinant TAK1 at 40 nM related to control ULK1.

In assay [4] the target is T3, TGF-beta receptor type-1 (Homo sapiens) (UniProt P36897).
T3 sequence (whole entry): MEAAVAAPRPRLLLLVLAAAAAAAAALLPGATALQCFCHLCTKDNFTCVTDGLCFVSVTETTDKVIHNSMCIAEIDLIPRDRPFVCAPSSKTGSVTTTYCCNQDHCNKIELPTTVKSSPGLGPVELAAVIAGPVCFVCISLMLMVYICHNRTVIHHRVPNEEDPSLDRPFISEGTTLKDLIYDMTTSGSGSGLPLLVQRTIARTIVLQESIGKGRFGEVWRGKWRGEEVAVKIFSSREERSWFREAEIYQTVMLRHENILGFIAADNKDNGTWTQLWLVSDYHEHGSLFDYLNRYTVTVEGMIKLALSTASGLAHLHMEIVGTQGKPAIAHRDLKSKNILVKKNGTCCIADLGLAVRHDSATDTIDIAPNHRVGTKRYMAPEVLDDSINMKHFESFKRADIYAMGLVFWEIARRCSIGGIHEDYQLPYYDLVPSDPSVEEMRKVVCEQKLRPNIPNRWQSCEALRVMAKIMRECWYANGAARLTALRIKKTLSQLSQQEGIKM
The assay can be described thus: Inhibition of human recombinant TGFbR1 at 500 nM in presence of ATP by radiometric assay relative to control.

The target of assay [5] is Protein kinase C iota type (Homo sapiens) (UniProt P41743). As to the kind of experiment: Inhibition of human recombinant PKCi at 500 nM related to control ULK1.
Sequence of Protein kinase C iota type (Homo sapiens) (P41743 whole entry, looked up): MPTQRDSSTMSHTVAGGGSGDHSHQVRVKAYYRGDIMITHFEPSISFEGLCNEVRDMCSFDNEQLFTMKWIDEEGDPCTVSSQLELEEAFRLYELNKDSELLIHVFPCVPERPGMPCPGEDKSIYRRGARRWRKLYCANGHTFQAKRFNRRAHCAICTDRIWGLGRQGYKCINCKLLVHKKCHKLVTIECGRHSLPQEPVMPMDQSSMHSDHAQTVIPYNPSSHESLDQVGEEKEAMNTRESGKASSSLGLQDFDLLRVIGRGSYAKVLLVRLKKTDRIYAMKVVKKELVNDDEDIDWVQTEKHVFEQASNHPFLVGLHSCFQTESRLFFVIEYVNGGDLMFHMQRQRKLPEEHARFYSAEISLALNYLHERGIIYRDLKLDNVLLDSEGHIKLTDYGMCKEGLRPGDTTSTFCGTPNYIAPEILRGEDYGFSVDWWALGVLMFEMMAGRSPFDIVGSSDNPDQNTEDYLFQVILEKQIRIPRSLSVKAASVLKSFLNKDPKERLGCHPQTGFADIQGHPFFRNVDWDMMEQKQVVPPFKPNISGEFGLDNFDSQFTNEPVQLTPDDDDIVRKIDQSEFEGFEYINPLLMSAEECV

Sequence of RAC-beta serine/threonine-protein kinase (Homo sapiens) (P31751 whole entry): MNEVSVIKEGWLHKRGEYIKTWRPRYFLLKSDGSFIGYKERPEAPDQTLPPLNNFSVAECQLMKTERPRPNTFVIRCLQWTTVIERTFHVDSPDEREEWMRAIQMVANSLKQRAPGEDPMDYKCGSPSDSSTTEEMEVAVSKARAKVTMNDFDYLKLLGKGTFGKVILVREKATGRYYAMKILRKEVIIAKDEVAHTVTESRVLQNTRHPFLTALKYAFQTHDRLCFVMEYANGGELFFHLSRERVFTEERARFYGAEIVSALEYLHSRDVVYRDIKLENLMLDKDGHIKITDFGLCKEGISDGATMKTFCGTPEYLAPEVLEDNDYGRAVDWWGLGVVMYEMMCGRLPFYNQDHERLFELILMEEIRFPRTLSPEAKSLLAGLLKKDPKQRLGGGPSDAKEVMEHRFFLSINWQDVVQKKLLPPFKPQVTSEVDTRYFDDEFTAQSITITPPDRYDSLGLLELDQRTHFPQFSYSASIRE

As for `O=C(N[C@@H](C1CC1)C(F)(F)F)c1cc(-c2cnn3cc(-c4ccc(F)cc4)cnc23)cs1`, the fold change (FC) in assay [1] amounted to 0.14; in assay [2], 0; in assay [3] it was 0.

The inhibition is the relative decrease from the control value, in per cent. On to `CNC(=O)c1ccccc1Oc1nc(Nc2cc(OC)c(OC)c(OC)c2)ncc1Br`, for which the inhibition in assay [4] is 0%. In assay [5], the fold change (FC) was 0.

These data come from ChEMBL document CHEMBL5653631, “A Potent and Selective ULK1 Inhibitor Suppresses Autophagy and Sensitizes Cancer Cells to Nutrient Stress” (iScience, 2018).
